Assay results from different studies.
Protocols differ between the studies behind these lines.
Target: Inhibitor of nuclear factor kappa-B kinase subunit epsilon (IKBKE, Homo sapiens, UniProt Q14164)
One construct used (Q14164 1-716): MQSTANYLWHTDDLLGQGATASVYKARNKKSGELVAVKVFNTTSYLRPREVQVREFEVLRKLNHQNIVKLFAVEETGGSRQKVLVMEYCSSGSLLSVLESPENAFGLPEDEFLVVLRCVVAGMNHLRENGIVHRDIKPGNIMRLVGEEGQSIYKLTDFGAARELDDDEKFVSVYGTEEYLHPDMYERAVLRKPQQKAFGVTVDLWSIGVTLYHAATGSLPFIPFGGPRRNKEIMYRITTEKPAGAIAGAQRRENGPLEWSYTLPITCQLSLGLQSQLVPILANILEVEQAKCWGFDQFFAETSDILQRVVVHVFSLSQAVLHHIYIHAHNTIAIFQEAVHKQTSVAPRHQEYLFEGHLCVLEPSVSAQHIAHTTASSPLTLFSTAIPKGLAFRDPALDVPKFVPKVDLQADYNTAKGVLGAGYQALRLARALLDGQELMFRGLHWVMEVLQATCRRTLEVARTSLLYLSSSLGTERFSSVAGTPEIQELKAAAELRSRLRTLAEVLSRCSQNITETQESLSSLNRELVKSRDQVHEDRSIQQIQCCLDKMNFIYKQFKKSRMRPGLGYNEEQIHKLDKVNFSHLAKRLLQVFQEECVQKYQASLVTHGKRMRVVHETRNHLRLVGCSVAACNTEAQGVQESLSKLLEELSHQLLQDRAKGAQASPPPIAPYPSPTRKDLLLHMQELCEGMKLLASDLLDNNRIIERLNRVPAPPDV

Cn1cncc1[C@@](O)(COc1ccc(C#N)cc1-c1ccc(OC(F)(F)F)cc1)c1ccc(C#N)cc1
remaining binding (cell-free assay; competition with immobilised ligand; 1 µM): 100%

Nc1ncc(-c2nc(N3CCOCC3)nc(N3CCOCC3)n2)c(C(F)F)n1
remaining binding (binding; competition with immobilised ligand; 10 µM): 99%

CC(C)(C)c1cc(C=C(C#N)C#N)cc(Br)c1O
remaining activity (enzyme activity; inhibitor; 0.5 µM): 86.8%

Cn1cc(-c2cccc(N3CCc4c(sc5c4CC(C)(C)C5)C3=O)c2CO)cc(Nc2ccncn2)c1=O
inhibition (enzyme activity; inhibitor; 1 µM): 9%

Cc1nn(C)cc1-c1nc2c(N3CCN(Cc4ccc(Cl)cc4)CC3)c(Cl)cnc2[nH]1
remaining binding (binding; competition with immobilised ligand; 1 µM): 100%

Cn1cc(-c2cc(F)cc(N3CCn4c(cc5c4CCCC5)C3=O)c2CO)cc(Nc2ccc(N3CCN(C4COC4)CC3)cn2)c1=O
inhibition (enzyme activity; inhibitor; 0.1 µM): 12%

N#CC1(c2ccccn2)CCN(Cc2cc(C(=O)O)c(=O)n3ccccc23)CC1
remaining binding (cell-free assay; competition with immobilised ligand; 1 µM): 88%

COc1ncccc1-c1cnn2ccc(N3CCN(C(=O)OC(C)C)CC3)nc12
remaining binding (binding; competition with immobilised ligand; 1 µM): 69%

O=c1[nH]c2ccccc2n1C1CCN(Cc2ccc(-c3[nH]c4cc5ncnc5cc4nc3-c3ccccc3)cc2)CC1
remaining activity (enzyme activity; 0.5 µM): 91.9%
